Assay results from ChEMBL document CHEMBL1157852, “Modulation of doxorubicin activity in cancer cells by conjugation with fatty acyl and terpenyl hydrazones” (Eur J Med Chem, 2010).
Calls of active or inactive are those of the source. The rule behind the calls is not given here.

Experiments:
[1] = Cytotoxicity against human 518A2 cells after 72 hrs by MTT assay; type: functional, cell-based; conditions: 518A2, 72 h
Summary of the method: (§1)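 MTT assay. Cells seeded and cultured 24 h, then exposed to compound for 24, 48 or 72 h. MTT added to a final 0.05% (HL-60, 518A2) or 0.1% (KB-V1, MCF-7) for 2 h. Formazan dissolved in 10% SDS/DMSO with 0.6% acetic acid; absorbance read at 570 nm against 630 nm background. Viability taken relative to untreated controls (100%). IC50 from concentration-response curves, mean ± SD of four independent experiments.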

[2] = Cytotoxicity against human vinblastine-resistant KBV1 cells after 72 hrs by MTT assay; type: functional, cell-based; conditions: KB-V1, 72 h; summary of the method: as §1
HL-60 [3] = test: Cytotoxicity against human HL60 cells after 72 hrs by MTT assay; type: functional, cell-based; conditions: HL-60, 72 h; summary of the method: as §1
[4] = Cytotoxicity against human 518A2 cells after 48 hrs by MTT assay; type: functional, cell-based; conditions: 518A2, 48 h; summary of the method: as §1
518A2 [5] = test: Induction of apoptosis in human 518A2 cells assessed as appearance of intact mitochondria in cytosol at 5 uM after 18 hrs using JC1 dye relative to control; type: functional
Summary of the method: (§2)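 Mitochondrial membrane potential measured with JC-1. Cells exposed to 5 µM compound for 6 or 18 h, pelleted at 400 g, stained with 0.2× JC-1 at 37 °C for 15 min (HL-60) or 35 min (518A2), washed and resuspended in PBS. Red fluorescence (ex 585/em 590 nm) and green (ex 510/em 527 nm) read; red/green ratio relative to untreated controls (100%). Mean ± SD, four independent experiments.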

[6] = Cytotoxicity against human vinblastine-resistant KBV1 cells after 48 hrs by MTT assay; type: functional, cell-based; conditions: KB-V1, 48 h; summary of the method: as §1
518A2 [7] = test: Induction of apoptosis in human 518A2 cells assessed as appearance of intact mitochondria in cytosol at 5 uM after 6 hrs using JC1 dye relative to control; type: functional; summary of the method: as §2
HL-60 [8] = test: Cytotoxicity against human HL60 cells assessed as increase in ROS production at 5 uM after 24 hrs by NBT reduction assay relative to control; type: functional
Summary of the method: (§3)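 NBT assay. HL-60 cells (0.5×10⁶/mL) or trypsinised 518A2 cells (5×10⁴/mL) pre-incubated 24 h at 37 °C, then given compound at a final 5 µM for 24 or 72 h. Medium removed; cells incubated with 0.1% NBT for 1 h (HL-60) or 4 h (518A2). Diformazan dissolved in 2 M KOH/DMSO; A630 read against 405 nm. Given as % of untreated controls; double quadruplicates.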

[9] = Cytotoxicity against human vinblastine-resistant KBV1 cells after 24 hrs by MTT assay; type: functional, cell-based; conditions: KB-V1, 24 h; summary of the method: as §1
MCF7 [10] = test: Cytotoxicity against human topotecan-resistant MCF7 cells after 24 hrs by MTT assay; type: functional, cell-based; conditions: MCF7, 24 h; summary of the method: as §1
HL-60 [11] = test: Induction of apoptosis in human HL60 cells assessed as appearance of intact mitochondria in cytosol at 5 uM after 18 hrs using JC1 dye relative to control; type: functional; summary of the method: as §2
MCF7 [12] = test: Cytotoxicity against human topotecan-resistant MCF7 cells after 72 hrs by MTT assay; type: functional, cell-based; conditions: MCF7, 72 h; summary of the method: as §1
HL-60 [13] = test: Cytotoxicity against human HL60 cells after 24 hrs by MTT assay; type: functional, cell-based; conditions: HL-60, 24 h; summary of the method: as §1
[14] = Cytotoxicity against human 518A2 cells assessed as increase in ROS production at 5 uM after 72 hrs by NBT reduction assay relative to control; type: functional; summary of the method: as §3
HL-60 [15] = test: Cytotoxicity against human HL60 cells after 48 hrs by MTT assay; type: functional, cell-based; conditions: HL-60, 48 h; summary of the method: as §1
[16] = Cytotoxicity against human 518A2 cells after 24 hrs by MTT assay; type: functional, cell-based; conditions: 518A2, 24 h; summary of the method: as §1
HL-60 [17] = test: Cytotoxicity against human HL60 cells assessed as increase in ROS production at 5 uM after 72 hrs by NBT reduction assay relative to control; type: functional; summary of the method: as §3
HL-60 [18] = test: Induction of apoptosis in human HL60 cells assessed as appearance of intact mitochondria in cytosol at 5 uM after 6 hrs using JC1 dye relative to control; type: functional; summary of the method: as §2
MCF7 [19] = test: Cytotoxicity against human topotecan-resistant MCF7 cells after 48 hrs by MTT assay; type: functional, cell-based; conditions: MCF7, 48 h; summary of the method: as §1
[20] = Cytotoxicity against human 518A2 cells assessed as increase in ROS production at 5 uM after 24 hrs by NBT reduction assay relative to control; type: functional; summary of the method: as §3
HL-60 [21] = test: Induction of apoptosis in human HL60 cells assessed as increase of caspase 8 activity at 5 uM after 8 to 18 hrs by luminometric assay; type: functional, cell-based
Summary of the method: (§4)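 HL-60 leukaemia cells were treated with test compound and sampled at intervals from 1 to 24 h. Protein was measured by Bradford. Caspase-9 (Caspase-Glo 8 for line 1) was read from a luminogenic peptide substrate as relative luminescence.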

518A2 [22] = test: Induction of apoptosis in human 518A2 cells assessed as increase of ratio of Bax to Bcl-2 mRNA expression at 5 uM after 6 to 18 hrs by RT-PCR analysis; type: functional, cell-based
Summary of the method: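 518A2 cells exposed to 5 µM compound for 6 h or 18 h. bax and bcl-2 mRNA quantified by real-time PCR, normalised to GAPDH, and expressed as the bax/bcl-2 ratio.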

HL-60 [23] = test: Induction of apoptosis in human HL60 cells assessed as increase of caspase 9 activity at 5 uM measured up to 24 hrs by luminometric assay; type: functional, cell-based; summary of the method: as §4
HL-60 [24] = test: Induction of apoptosis in human HL60 cells assessed as increase of caspase 3 activity at 5 uM after 8 to 18 hrs by luminometric assay; type: functional, cell-based
Summary of the method: (§5)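 HL-60 and 518A2 cells treated with 5 µM compound and sampled at intervals from 1 to 24 h. Lysed in 50 mM Tris-HCl pH 7.4, 150 mM NaCl, 1% Triton X-100 with protease inhibitors for 15 min at 4 °C, spun at 800 g. Protein measured by Bradford. Caspase-3/7, -8 and -9 activities read with luminogenic peptide substrates; reported as relative luminescence.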

HL-60 [25] = test: Induction of apoptosis in human HL60 cells assessed as DNA ladder formation at 5 uM after 24 hrs by agarose gel electrophoresis; type: functional, cell-based
Summary of the method: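 HL-60 cells incubated with 5 µM compound for 24 h, then examined for DNA ladder patterns.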

HL-60 [26] = test: Induction of apoptosis in human HL60 cells assessed as increase of ratio of Bax to Bcl-2 mRNA expression at 5 uM after 6 to 18 hrs by RT-PCR analysis; type: functional, cell-based
Summary of the method: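 Real-time PCR of bax and bcl-2 mRNA in HL-60 cells after 6 h and 18 h exposure to test compound. Each gene was normalised to GAPDH, and the bax/bcl-2 expression ratio was reported.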

518A2 [27] = test: Induction of apoptosis in human 518A2 cells assessed as increase of caspase 3 activity at 5 uM after 8 hrs by luminometric assay; type: functional, cell-based; summary of the method: as §5
HL-60 [28] = test: Induction of apoptosis in human HL60 cells assessed as increase of caspase 9 activity at 5 uM after 12 hrs by luminometric assay; type: functional, cell-based; summary of the method: as §4
518A2 [29] = test: Induction of apoptosis in human 518A2 cells assessed as increase of caspase 8 activity at 5 uM after 6 hrs by luminometric assay; type: functional, cell-based; summary of the method: as §5
HL-60 [30] = test: Induction of apoptosis in human HL60 cells assessed as increase of caspase 8 activity at 5 uM after 24 hrs by luminometric assay; type: functional, cell-based; summary of the method: as §5
HL-60 [31] = test: Induction of apoptosis in human HL60 cells assessed as increase of caspase 8 activity at 5 uM after 12 hrs by luminometric assay; type: functional, cell-based; summary of the method: as §5
HL-60 [32] = test: Induction of apoptosis in human HL60 cells assessed as increase of caspase 3 activity at 5 uM after 18 hrs by luminometric assay; type: functional, cell-based; summary of the method: as §5

Compound | IC50 [1] [µM] | IC50 [2] [µM] | IC50 (HL-60 [3]) [µM] | IC50 [4] [µM] | Activity (518A2 [5]) [%] | IC50 [6] [µM] | Activity (518A2 [7]) [%] | Activity (HL-60 [8]) [%] | IC50 [9] [µM] | IC50 (MCF7 [10]) [µM] | Activity (HL-60 [11]) [%] | IC50 (MCF7 [12]) [µM] | IC50 (HL-60 [13]) [µM] | Activity [14] [%] | IC50 (HL-60 [15]) [µM] | IC50 [16] [µM] | Activity (HL-60 [17]) [%] | Activity (HL-60 [18]) [%] | IC50 (MCF7 [19]) [µM] | Activity [20] [%] | also measured
COc1cccc2c1C(=O)c1c(O)c3c(c(O)c1C2=O)C[C@@](O)(/C(CO)=N/NC(=O)CCCCC(=O)O[C@@H]1C[C@H](C)CC[C@H]1C(C)C)C[C@@H]3O[C@H]1C[C@H](N)[C@H](O)[C@H](C)O1.Cl | 0.32 | 23.3 | 0.33 | 0.42 | 79 | 34.9 | 82 | 1 | > 100 | 6.7 | 66 | 2.4 | 0.39 | 1.5 | 0.33 | 1.2 | 5.7 | 93 | 4.7 | 2.2 | –
COc1cccc2c1C(=O)c1c(O)c3c(c(O)c1C2=O)C[C@@](O)(/C(CO)=N/NC(=O)CCCCCCCCCCC(=O)O[C@H]1C[C@H]2CC[C@]1(C)C2(C)C)C[C@@H]3O[C@H]1C[C@H](N)[C@H](O)[C@H](C)O1.Cl | 0.19 | 24.2 | 0.13 | 0.23 | 73 | 20.7 | 66 | 1.8 | 68.8 | 6.3 | 65 | 1.8 | 0.23 | 3.8 | 0.19 | 0.57 | 7.9 | 78 | 3.8 | 2.7 | –
COc1cccc2c1C(=O)c1c(O)c3c(c(O)c1C2=O)C[C@@](O)(/C(CO)=N/NC(=O)CCCCCCCC(=O)O[C@@H]1C[C@H](C)CC[C@H]1C(C)C)C[C@@H]3O[C@H]1C[C@H](N)[C@H](O)[C@H](C)O1.Cl | 0.46 | 21.8 | 0.37 | 0.51 | 72 | 21.5 | 83 | 1 | 79.6 | 10.2 | 68 | 4.3 | 0.4 | 1.3 | 0.49 | 0.82 | 6.8 | 84 | 7.2 | 1.4 | –
CC/C=C\C/C=C\C/C=C\CCCCCCCC(=O)N/N=C(\CO)[C@]1(O)Cc2c(O)c3c(c(O)c2[C@@H](O[C@H]2C[C@H](N)[C@H](O)[C@H](C)O2)C1)C(=O)c1c(OC)cccc1C3=O.Cl [DOXORUBICIN LINOLENOYLHYDRAZONE HYDROCHLORIDE] | 0.14 | 14 | 0.81 | 0.32 | 96 | 20.5 | 120 | 1 | 40.8 | 5.7 | 71 | 3.6 | 5.1 | 45.1 | 1.2 | 7.4 | 3 | 103 | 4.3 | 2.9 | Activity (HL-60 [21]): Active; Activity (518A2 [22]): Active; Activity (HL-60 [23]): inactive; Activity (HL-60 [24]): Active; Activity (HL-60 [25]): Active; Activity (HL-60 [26]): Active
CCCCC/C=C\C/C=C\CCCCCCCC(=O)N/N=C(\CO)[C@]1(O)Cc2c(O)c3c(c(O)c2[C@@H](O[C@H]2C[C@H](N)[C@H](O)[C@H](C)O2)C1)C(=O)c1c(OC)cccc1C3=O.Cl [DOXORUBICIN LINOLEYLHYDRAZONE HYDROCHLORIDE] | 1.6 | 19.7 | 3.8 | 1.8 | 97 | 18.7 | 80 | 0.4 | 29.6 | 40.5 | 87 | 9.9 | 5.6 | 2.3 | 2.8 | 2.9 | 1.4 | 88 | 20.3 | 1.6 | –
COc1cccc2c1C(=O)c1c(O)c3c(c(O)c1C2=O)C[C@@](O)(/C(CO)=N/NC(=O)CC(=O)O[C@@H]1C[C@H](C)CC[C@H]1C(C)C)C[C@@H]3O[C@H]1C[C@H](N)[C@H](O)[C@H](C)O1.Cl [DOXORUBICIN MENTHOXYCARBONYLACETYLHYDRAZONE HYDROCHLORIDE] | 0.14 | 10.3 | 0.23 | 0.54 | 61 | 18.4 | 93 | 3.8 | 17.8 | 8.4 | 36 | 2.7 | 0.57 | 16.2 | 0.26 | 0.71 | 11.2 | 76 | 3.8 | 3 | Activity (518A2 [22]): Active; Activity (518A2 [27]): Active; Activity (HL-60 [28]): Active; Activity (518A2 [29]): Active; Activity (HL-60 [30]): Active; Activity (HL-60 [25]): Active; Activity (HL-60 [31]): Active; Activity (HL-60 [32]): Active; Activity (HL-60 [26]): Active
CCCCCCCC/C=C\CCCCCCCC(=O)N/N=C(\CO)[C@]1(O)Cc2c(O)c3c(c(O)c2[C@@H](O[C@H]2C[C@H](N)[C@H](O)[C@H](C)O2)C1)C(=O)c1c(OC)cccc1C3=O.Cl [DOXORUBICIN OLEYLHYDRAZONE HYDROCHLORIDE] | 0.42 | 12.7 | 0.56 | 0.39 | 99 | 17.7 | 96 | 0.6 | 32.5 | 14.6 | 104 | 6.6 | 1.2 | 4.4 | 0.56 | 0.67 | 4 | 103 | 6.2 | 2.8 | –
